Type in all cases: functional, cell-based
Assay [1] in a line: Growth inhibition of mouse L1210/0 cells. A digest of the protocol: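 Cells grown with test compound for 48 h at 37 C in humidified CO2-controlled atmosphere; cells counted by Coulter counter at end of incubation; IC50 = concentration reducing number of living cells by 50%.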
Assay [2] can be described thus: Growth inhibition of human Molt4/C8 cells. Conditions: MOLT-4. The gist of the method: (§1)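 Cells grown with test compound for 72 h at 37 C in humidified CO2-controlled atmosphere; cells counted by Coulter counter at end of incubation; IC50 = concentration reducing number of living cells by 50%.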
Assay [3] can be described thus: Growth inhibition of human CEM/0 cells. Conditions: CCRF-CEM. The gist of the method:
as §1

In brackets after ≈: the same amount, converted by molar mass.

In the case of `O=c1[nH]c(=O)n(C2CCCC2)cc1I`, the figures for the IC50 in assay [1], in assay [2] and in assay [3] were 98.8 µg/mL (≈ 323 µM), 53.2 µg/mL (≈ 174 µM) and 60.9 µg/mL (≈ 199 µM), respectively.

Turning to `O=c1[nH]c(=O)n(C2CCCC2)cc1F`, the IC50 in assay [1] came out at 35.1 µg/mL (≈ 177 µM); in assay [2] it was 78.1 µg/mL (≈ 394 µM); in assay [3], 66 µg/mL (≈ 333 µM).

On to `O=c1[nH]c(=O)n(C2CCCC2)cc1Cl`, for which the values for the IC50 in assay [1], in assay [2] and in assay [3] were 103 µg/mL (≈ 480 µM), 81.3 µg/mL (≈ 379 µM) and 82 µg/mL (≈ 382 µM), respectively.

Regarding `O=c1[nH]c(=O)n(C2CCCC2)cc1Br`, the figures for the concentration for half-maximal inhibition (IC50) in assay [1], in assay [2] and in assay [3] were 50.3 µg/mL (≈ 194 µM), 97.2 µg/mL (≈ 375 µM) and 37.1 µg/mL (≈ 143 µM), respectively.

For the molecule `O=c1ccn(C2CCCC2)c(=O)[nH]1`, the IC50 in assay [1] is 66.3 µg/mL (≈ 368 µM); in assay [2], 108 µg/mL (≈ 599 µM); in assay [3], 80 µg/mL (≈ 444 µM).

In the case of `Cc1cn(C2CCCC2)c(=O)[nH]c1=O`, the IC50 in assay [1] worked out at 85.2 µg/mL (≈ 439 µM); in assay [2], 98.8 µg/mL (≈ 509 µM); in assay [3], 138 µg/mL (≈ 710 µM).
